Source: PubChem BioAssay (several laboratories)
Rows were chosen to be rich in hits. Some 3.8% of all compounds tested hit in one or more screens of this group.
MPTP inh: mitochondrial permeability transition pore inhibitors, primary screen, biochemical, isolated mouse mitochondria, absorbance | Ca2+ swelling absorbance, 30 min | 1.4% of 360,000 active | inhibition, % at 10 µM;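 active means inhibition of 50% or more, scaled per plate between neutral and stimulator controls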;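 further: 0% = DMSO wells given calcium and 100% = 1 mM EGTA wells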
GPR7 antag: GPR7 receptor antagonists, primary screen, cell-based, fluorescence, single concentration. Neuropeptides B/W receptor type 1 (Homo sapiens), P48145. GPR7-expressing cells, fluorescence antagonist assay. inhibition, % at 4.4 µM. 1.1% of 290,000 active. AID 1861, 2009; in the data active means inhibition above about 16%, passing the limit was not always enough;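 further: cells stimulated with the agonist NPW; 0% = agonist with vehicle and 100% = vehicle without agonist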
Target sequence (P48145 whole entry, looked up): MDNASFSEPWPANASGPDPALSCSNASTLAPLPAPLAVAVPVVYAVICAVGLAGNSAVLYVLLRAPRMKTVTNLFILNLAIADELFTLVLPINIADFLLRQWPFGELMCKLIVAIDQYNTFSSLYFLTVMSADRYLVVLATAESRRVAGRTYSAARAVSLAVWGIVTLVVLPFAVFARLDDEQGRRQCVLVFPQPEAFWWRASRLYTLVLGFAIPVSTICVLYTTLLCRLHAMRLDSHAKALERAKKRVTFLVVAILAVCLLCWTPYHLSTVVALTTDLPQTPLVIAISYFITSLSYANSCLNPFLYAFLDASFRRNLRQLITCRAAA
OX1R antag-1: OX1R (HCRTR1) antagonists, primary screen, fluorescence, CHO/OX1R cells, Fluo-8 calcium, orexin A. Fluo-8 calcium fluorescence. inhibition, % at 5 µM. 0.43% of 330,000 active. AID 434989, 2010;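 active means inhibition above its plate's threshold, mean inhibition of all tested compounds on the plate plus 3 SD, cut at about 37% in these data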;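 further: 0% = orexin A challenge wells and 100% = SB-334867-A antagonist wells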
OX1R antag-2: antagonists of human orexin 1 receptor (OX1R); Orexin/Hypocretin receptor type 1 (Homo sapiens), O43613; OX1R-expressing cells, FRET antagonist read-out; inhibition, % at 6.6 µM; 1.8% of 330,000 active; AID 485270, 2010; in the data active means inhibition mostly above about 38%, no sharp cut-off; inactive means mostly below about 40%;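 further: 0% = agonist challenge alone and 100% = reference antagonist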
CHO parental Ca: ATP-evoked calcium signal inhibitors, parental CHO, primary screen, counter-screen for OX1R antagonist project, cell-based, fluorescence, Fluo-8 calcium dye. 0.63% of 330,000 active. inhibition, % at 5.6 µM. AID 463079, 2010. parental CHO-K1, ATP-induced calcium, Fluo-8 fluorescence;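 active means inhibition above that plate's mean sample inhibition plus 3 SD, cut at about 26% in these data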;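 further: 0% = ATP-challenged DMSO wells and 100% = DMSO wells without ATP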
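Material: parental CHO cells / Compound: single nominal dose of 5.6 µM per compound / Signal: Fluo-8 fluorescence / Replicates: singlicate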
GPR7 antag cf: GPR7 receptor antagonists, confirmation, cell-based, fluorescence, single concentration. shares compounds with GPR7 antag. GPR7-expressing cells, calcium fluorescence antagonist mode. inhibition, % at 4.4 µM. 52% of 2,400 active; in the data active means inhibition above about 24%;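 further: stimulated with the GPR7 agonist NPW; 0% = agonist plus vehicle and 100% = vehicle alone without agonist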
MCHR1 antagonist: MCHR1 antagonists in cells, counter-screen for GPR7 antagonist project, cell-based, fluorescence, human. shares compounds with GPR7 antag. MCHR1-expressing cells, fluorescence antagonist assay. inhibition, % at 4.4 µM. 62% of 2,400 active. AID 2148, 2009; in the data active means inhibition above about 22%;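 further: 0% = vehicle with agonist and 100% = vehicle without agonist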
* = called active by the depositor; . = no result given.

SMILES | MPTP inh | GPR7 antag | OX1R antag-1 | OX1R antag-2 | CHO parental Ca | GPR7 antag cf | MCHR1 antagonist
CC(C)Oc1cccc(C(=O)NC(=S)Nc2ccccc2)c1 | 0 | -2 | -22 | 12 | -26 | . | .
Cn1c(CCNS(=O)(=O)c2ccccc2)nnc1SCc1cccnc1 | -1 | -6 | -3 | 8 | -13 | . | .
O=C(C1CCCCC1)N1CCN=C1SCc1cccc([N+](=O)[O-])c1 | -3 | 48* | -18 | 15 | -8 | 11 | 12
CCCCn1cnc2c(c(-c3ccccc3)c(-c3ccccc3)n2Cc2ccco2)c1=N | 3 | 32* | -17 | 4 | -16 | 54* | 97*
O=C(Nc1ccc([N+](=O)[O-])cn1)C1CC1 | -1 | -1 | -3 | 63 | -3 | . | .
CC1CC(C)CN(C(=O)c2ccc(S(=O)(=O)N3CC(C)CC(C)C3)cc2)C1 (configuration not stated) | 2 | 25* | -31 | 13 | -20 | 24* | 23*
Cc1[nH]c2ccccc2c1C(=O)COC(=O)C1CC(O)CN1S(=O)(=O)c1ccc(Cl)cc1 (configuration not stated) | 1 | . | -4 | 16 | -22 | . | .
Cc1ccc(S(=O)(=O)N(C)c2ccc(OCC(=O)Nc3cccc(-n4cnnn4)c3C)cc2)cc1 | 0 | 22* | -25 | 12 | -4 | 6 | 33*
CCOc1ccc(S(=O)(=O)Nc2nc3ccccc3nc2N2CCN(C)CC2)cc1 | -1 | -5 | -34 | 1 | -5 | . | .
Cc1ccc(CNC(=O)C2CC(c3cccc([N+](=O)[O-])c3)=NO2)cc1 (configuration not stated) | -2 | 32* | 2 | 14 | -10 | 19 | 34*
CCC(CC)CN1CCC(CN2C(=O)C(=O)NC[C@@H]2CC(C)C)CC1 | 0 | . | . | . | . | . | .
Cc1ccc(C)c(N2CCN(C(=O)Cc3ccc(NC4=NC5CS(=O)(=O)CC5S4)cc3)CC2)c1 (configuration not stated) | -1 | -9 | -20 | 5 | -23 | . | .
O=C(NCCSc1c[nH]c2ccccc12)c1c(F)cccc1F | -3 | 23* | -10 | 1 | -5 | 33* | 33*
Cc1ccc(C2C3=C(NCCN=C3c3ccccc3)C(=O)N2c2ccccc2)cc1 (configuration not stated) | 1 | . | -39 | 6 | -15 | . | 19
Nc1ccnc(=O)[nH]1 | -3 | . | 0 | 16 | 1 | . | .
C[C@H]1CN=C(Nc2ccccc2)N1CCCC1CCCCC1 | 2 | 12 | -19 | 24 | -10 | . | .
COc1ccc(-c2ccc(=O)n(Cc3ccc([N+](=O)[O-])cc3)n2)cc1 | 2 | 36* | 24 | 21 | 17 | 52* | 83*
OCCCNc1ncnc2c1cnn2-c1ccc(Cl)cc1 | 0 | 29 | -7 | 0 | 2 | . | .
COc1ccc(C2=NN(c3ccccc3)C(=O)/C2=C\c2ccc(O)c(OC)c2)cc1 | 15 | 30* | 2 | 14 | 12 | 1 | 26*
CC(=O)N1c2ccc(S(=O)(=O)N3CCC(C(=O)Nc4cccc(Cl)c4)CC3)cc2CC1C (configuration not stated) | 8 | 31* | 20 | 7 | 14 | 21 | 47*
CCOC(=O)c1ccc(CNC(=O)c2cc(COc3ccccc3SC)on2)o1 | 0 | 44* | -14 | 12 | -3 | 13 | 45*
COc1cc(/C=C2\N=C(c3ccccc3)OC2=O)ccc1OC(C)=O | 0 | 25* | -11 | 19 | -16 | -6 | 7
CCC(C)NC(=O)COC(=O)c1ccc(Cl)cc1O (configuration not stated) | -1 | -3 | -21 | 13 | 8 | . | .
Cc1ccc(S(=O)(=O)NN=C2C(=O)C3CCC2C3Cl)cc1 (configuration not stated) | -1 | . | . | . | . | . | .
O=S(=O)(c1cnc(Cl)c(Cl)c1)N1CCc2ccccc21 | 1 | 14 | -17 | 4 | -8 | . | .
SMILES | MPTP inh | GPR7 antag | OX1R antag-1 | OX1R antag-2 | CHO parental Ca | GPR7 antag cf | MCHR1 antagonist
Cc1ccc2c(c1)S/C(=C\c1cccc[n+]1C)N2CCO | 0 | -6 | 4 | 0 | -1 | . | .
CC(C)C1C(C#N)=C(N)Oc2n[nH]c(-c3cccs3)c21 (configuration not stated) | 4 | 5 | -5 | 13 | -12 | . | .
Cc1ccc(C)c(N2CCN(C(=O)C3CCN(S(=O)(=O)c4c(C)noc4C)CC3)CC2)c1 | 34 | 32* | 7 | 19 | 22 | 21 | 47*
CC(OC(=O)Cc1n[nH]c(=O)c2ccccc12)C(=O)N(C)c1ccccc1 (configuration not stated) | -1 | . | . | . | . | . | .
COC(=O)c1sccc1NC(=O)Nc1ccccc1Cl | -1 | -14 | . | . | . | . | .
O=C(NC1CCCCCCC1)C1c2ccccc2C(=O)N1Cc1ccco1 (configuration not stated) | 0 | 39* | -26 | 7 | -19 | 25* | 17
O=C(O)c1cccc(N2C(=O)c3cc4cccc(Br)c4cc3C2=O)c1 | 0 | 38* | -5 | 3 | -7 | 0 | 11
COc1cc(OC)cc(C(=O)N2CCCC(Nc3ccc(F)cc3)C2)c1 (configuration not stated) | -1 | 28* | -40 | 16 | -18 | -15 | -11
COc1ccc(-c2cc(C)no2)cc1S(=O)(=O)N1CCOc2ccc(C)cc21 | 2 | -8 | -2 | 6 | -8 | . | .
COC(C[C@@H]1O[C@@H]1[C@@H](O)COCc1ccccc1)OC | -1 | . | . | . | . | . | .
Cc1cc(C)cc(NC(=O)c2nnn(Cc3cc(C)ccc3C)c2N)c1 | 1 | 51* | 80* | 12 | 68* | 87* | 91*
Cc1cc(Cl)ccc1OCC(=O)N1CCN(c2ncccn2)CC1 | -2 | 24* | -21 | 15 | -17 | -6 | 3
CCOC(=O)c1cc2c(=O)n3ccccc3nc2n(C(C)C)c1=NC(=O)c1ccco1 | 0 | -8 | -24 | 29 | -8 | . | .
CC(=O)c1ccc(-n2nnnc2SCC(=O)N2CCc3ccccc3C2)cc1 | 0 | 29* | . | . | . | 10 | 12
CCOc1ccc2[nH]c3c(N4CCc5ccccc5C4)ncnc3c2c1 | 37 | -9 | -9 | 13 | -16 | . | .
